Measurements reported in ChEMBL document CHEMBL1142626, “Insecticidal and mutagenic evaluation of two annonaceous acetogenins” (J Nat Prod, 2000).

Legend:
Myzus persicae [1] = assay: Antifeedant effect against Myzus persicae assessed as inhibition index at 100 ug/cm2 relative to control; format: functional; design: scale not given: the % may be the effect or the level left
Outline: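 Choice settling test on apterous adult M. persicae: 20 boxes of 10 aphids per treatment. Settling inhibition %SI = [1 − (%aphids on treated/%aphids on control surface)] × 100.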

Myzus persicae [2] = assay: Insecticidal activity against Myzus persicae assessed as offspring production at 100 ug/cm2 observed daily for 4 days; format: functional, organism-based
Outline: (§1)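 No-choice test: 20 boxes, each with five same-age apterous adult M. persicae (100 insects). Nymphs produced in the first 48 h were separated from adults and kept in similarly treated boxes. Both were observed daily for 4 days for mortality. Analysed by contingency tables and LSD test.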

[3] = tested on: Leptinotarsa decemlineata; assay: Antifeedant effect against Leptinotarsa decemlineata assessed as feeding reduction at 10 ug/cm2; format: functional, organism-based
Outline: (§2)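 Choice test on leaf disks using adult L. decemlineata or newly emerged fifth-instar S. littoralis larvae. Five to 10 plates per treatment, three insects each. Uneaten leaf-disk area was measured by scanner. %FR = [1 − (treatment/control consumption)] × 100 per arena. Where FR exceeded 50%, EC50 was taken from linear regression of %FR on log dose.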

Myzus persicae [4] = assay: Insecticidal activity against Myzus persicae assessed as increase in mortality at 100 ug/cm2 observed daily for 4 days; format: functional, organism-based; outline: as §1
Myzus persicae [5] = assay: Insecticidal activity against Myzus persicae assessed as offspring production at 50 ug/cm2 observed daily for 4 days; format: functional, organism-based; outline: as §1
Spodoptera littoralis [6] = assay: Antifeedant effect against Spodoptera littoralis L6 larvae assessed as relative consumption rate at 10 ug, po after 72 hrs; format: functional
Outline: (§3)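 Preweighed, newly emerged S. littoralis L6 larvae (20 per experiment) were orally cannulated with 10 µg in 2 µL DMSO; controls got solvent alone. Relative consumption and growth rates were calculated at 72 h on a dry-weight basis. Log-transformed weights were analysed by ANOVA with LSD tests.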

[7] = tested on: Leptinotarsa decemlineata; assay: Insecticidal activity against Leptinotarsa decemlineata assessed as mortality at 5 ug by hemolymph injection after 72 hrs; format: functional
Outline: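 Adult L. decemlineata (20 beetles) were injected with 5 µg in DMSO through the metepimeron suture of the thorax. Beetles were kept on potato leaves. Symptoms and mortality were recorded up to 3 days, analysed by contingency tables and Abbott-corrected.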

Spodoptera littoralis [8] = assay: Antifeedant effect against Spodoptera littoralis assessed as feeding reduction at 100 ug/cm2 relative to control; format: functional; design: scale not given: the % may be the effect or the level left; outline: as §2
Spodoptera littoralis [9] = assay: Antifeedant effect against Spodoptera littoralis L6 larvae assessed as relative growth rate at 10 ug, po after 72 hrs; format: functional; outline: as §3

In the case of C=C(C)[C@H]1Cc2c(ccc3c2O[C@@H]2COc4cc(OC)c(OC)cc4[C@@H]2C3=O)O1 [ROTENONE], the Activity (Myzus persicae [1]) is reported as under 40%, the Activity (Myzus persicae [2]) is reported as “Toxic” and the Activity [3] is reported as “Toxic”. For the same compound, the Activity (Myzus persicae [4]) was “Non-toxic”, the Activity (Myzus persicae [5]) was “Toxic” and the Activity (Spodoptera littoralis [6]) was 20.88 mg. It also gave an Activity [7] of 100%, an Activity (Spodoptera littoralis [8]) of over 40% and an Activity (Spodoptera littoralis [9]) of 3.47 mg.
